High-throughput results as filed in PubChem BioAssay.
Hits are enriched below; roughly 9.5% of the tested compounds scored in any of these assays.
M1 agonist = M1 muscarinic receptor agonists, primary screen, CHO-M1 cells, Fluo-4 calcium, agonist mode. Muscarinic acetylcholine receptor M1. AID 626, 2007. B-score at 10 µM. 64,000 compounds, 3% hits. Fluo-4 calcium fluorescence; stronger effect = higher value;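 active means fluorescence rise, raw or as B-score row- and column-corrected plate score, outside the 99.7% band of its plate's samples, either direction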
HEK293 NFkB inh = inhibitors of PMA/ionomycin-induced NF-kB reporter, primary screen, antigen receptor NF-kB inhibitor project, cell-based, HEK-293 luciferase reporter, luminescence | HEK-293 NF-kB luciferase reporter | 62,000 compounds, 0.21% hits | inhibition, % at 3 µM;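 active means inhibition above the mean of all tested compounds plus 3 SD, cut at about 40% in these data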;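 further: 0% = stimulated DMSO wells and 100% = 10 µM reference inhibitor 5653914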
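Material: HEK-293 cells with stable firefly luciferase reporter driven by four HIV NF-kB elements / Also added: PMA plus ionomycin mix as NF-kB-activating stimulus / Compound dosing: 3 µM once, 0.30% DMSO / Times: 1 h pretreatment, 16 h stimulation, 37 °C / Signal: luminescence / Evaluation: per-plate % inhibition versus controls / Benchmarks: DMSO and 10 µM reference inhibitor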
Jurkat tox 60K = cytotoxicity toward Jurkat T cells, primary screen, cytotoxicity control, cell-based, Jurkat E6.1, 60K MLSMR library. Jurkat E6.1 viability, ATP luminescence, 48 h. inhibition, % at 4 µM. 56,000 compounds, 1.2% hits. AID 463, 2006;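 active means inhibition above the mean inhibition of all tested compounds plus 3 SD, cut at about 28% in these data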
D1 allo mod = D1 CRE-luciferase signal change, two-sided – cell-based, HEK293 D1, dopamine EC30, D1 allosteric modulator project, primary screen. D(1A) dopamine receptor (Homo sapiens), P21728. dopamine EC30 potentiation; actives deviate in either direction. B-score at 10 µM. 58,000 compounds, 5.9% hits. AID 641, 2007;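 active means luminescence count or its row- and column-corrected plate score outside the 99.7% band of the plate's sample wells, on either side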
Target sequence (P21728 whole entry, looked up): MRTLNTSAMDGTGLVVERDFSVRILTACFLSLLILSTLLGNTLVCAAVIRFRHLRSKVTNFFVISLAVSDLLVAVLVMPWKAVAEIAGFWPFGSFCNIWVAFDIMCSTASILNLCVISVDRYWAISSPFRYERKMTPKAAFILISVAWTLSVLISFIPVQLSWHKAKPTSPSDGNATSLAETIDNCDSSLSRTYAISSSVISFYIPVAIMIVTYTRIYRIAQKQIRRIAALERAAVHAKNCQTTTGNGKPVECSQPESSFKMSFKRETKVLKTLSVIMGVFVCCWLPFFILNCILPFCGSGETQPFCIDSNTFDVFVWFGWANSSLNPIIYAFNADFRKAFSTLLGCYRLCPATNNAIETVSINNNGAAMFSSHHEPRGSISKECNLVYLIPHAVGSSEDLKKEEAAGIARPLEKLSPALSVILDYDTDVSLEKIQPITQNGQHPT
M1 antagonist = antagonists of rat M1 muscarinic receptor | CHO-M1 cells, Fluo-4 calcium, ACh EC80 antagonist mode; stronger effect = lower value | 64,000 compounds, 3.4% hits | B-score at 10 µM | AID 628, 2007 | Muscarinic acetylcholine receptor M1 (Rattus norvegicus), P08482;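 active means calcium fluorescence response, raw or row-and-column corrected B-score, differing from the plate sample mean either way at a set confidence level, mostly lower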
mHtt clearance = clearance of mutant huntingtin inclusions, primary screen, imaging, HeLa Exon1htt(103Q)mCFP, confocal imaging; 47,000 compounds, 0.42% hits; inhibition, % at 1.5 µM; aggregate imaging; zero = plate's median compound well;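 active means inhibition of aggregate fluorescence above about 70%, also judged a hit by eye on the cell image, limit read from the data, passing the limit was not always enough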;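 further: cells exposed to compound for three days before fixation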
D1 mod confirm = D1 receptor positive allosteric modulators, retest, confirmation, cell-based, HEK293 D1, CRE-luciferase, duplicate; shares compounds with D1 allo mod; dopamine EC30 potentiation; stronger effect = higher value; luminescence at 10 µM; 2,200 compounds, 88% hits; AID 642, 2007;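 active means luminescence in either of two replicates above the same-plate mean plus 3 SD of the low-dose dopamine control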
D1 ag no DA = D1 receptor agonism without dopamine, confirmation, mechanism study for D1 allosteric modulator project, cell-based, HEK293 D1, CRE-luciferase, secondary assay 1 | shares compounds with D1 allo mod | luminescence, no dopamine; stronger effect = higher value | luminescence at 10 µM | 1,900 compounds, 0.8% hits; in the data active means luminescence above about 3900
Isoprot counter = counter-screen for D1 modulators: isoproterenol response in HEK293 cells. shares compounds with D1 allo mod. HEK293 D1 CRE-luciferase, isoproterenol EC30 counter-screen; stronger effect = higher value. luminescence at 10 µM. 2,200 compounds, 63% hits. AID 647;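 active means luminescence in either replicate above plate mean of wells with a partly effective reference agonist dose plus 3 SD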;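 further: isoproterenol raises cAMP through native beta-adrenoceptor Gs so signal bypasses D1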
* hit, by the source's call.

CCCCn1c(=O)[nH]c(=O)c2c1nc(COC(=O)c1c(C)noc1C)n2CCC was read as M1 agonist 0.46, HEK293 NFkB inh 13, Jurkat tox 60K -2, D1 allo mod 6.2*, M1 antagonist 0.0083, mHtt clearance 67, D1 mod confirm 14616*, D1 ag no DA 1628 and Isoprot counter 3932*.
Screening CC(=O)c1c(C(C)=O)c(C)n(-c2nc(-c3ccc(C)c(C)c3)c(C)s2)c1C returned mHtt clearance 58.
Screening CCC1(C)Cc2c(C#N)c(N)sc(=S)c2CO1 (stereo unspecified) returned M1 agonist -0.32, D1 allo mod 20*, M1 antagonist -0.0046, D1 mod confirm 18368*, D1 ag no DA 1660 and Isoprot counter 3980*.
CC(=O)NC1(c2ccccc2)CCN(c2nc(C)cc(C)n2)CC1 was read as M1 agonist -1.1, HEK293 NFkB inh 9, Jurkat tox 60K -8, D1 allo mod 3.5*, M1 antagonist 0.45, D1 mod confirm 7128, D1 ag no DA 1700 and Isoprot counter 2652.
Screening O=C(NCCCN1CCN(c2ccccc2F)CC1)C1CCN(S(=O)(=O)N2CCOCC2)CC1 returned M1 agonist -0.1, HEK293 NFkB inh 11, Jurkat tox 60K 4, D1 allo mod 14*, M1 antagonist 1.1, mHtt clearance 16, D1 mod confirm 15768*, D1 ag no DA 10072* and Isoprot counter 11884*.
CCc1cc2c(NCCO)ncnc2s1 was read as M1 agonist 0.87, HEK293 NFkB inh 4, Jurkat tox 60K 5, D1 allo mod 1, M1 antagonist -0.66 and mHtt clearance 25.
Screening CCSc1nnc(-c2cccc(S(=O)(=O)N(C)C)c2)n1-c1cc(OC)ccc1OC returned M1 agonist 0.031, HEK293 NFkB inh 14, Jurkat tox 60K 2, D1 allo mod 0.6 and M1 antagonist -0.19.
CCS(=O)(=O)CCSc1nc2ccccc2o1 was read as M1 agonist 0.078, HEK293 NFkB inh 8, Jurkat tox 60K -9, D1 allo mod -0.5, M1 antagonist 0.17 and mHtt clearance 67.
For CC(=O)N1CCC2(CC1)C(C#N)=C(N)Oc1c2sc2nc(C)cc(C)c12 the results were M1 agonist 2.7, HEK293 NFkB inh 23, Jurkat tox 60K -4, D1 allo mod 4.9*, M1 antagonist -0.53, D1 mod confirm 14572*, D1 ag no DA 1432 and Isoprot counter 2768.
For O=c1c2ccccc2c2ccccc2c(=O)n1Cc1cccnc1 the results were M1 agonist -0.21, HEK293 NFkB inh 17, Jurkat tox 60K 2, D1 allo mod 2.8*, M1 antagonist 0.0082, D1 mod confirm 7060, D1 ag no DA 1648 and Isoprot counter 2352.
For CN1CCN(/C=C2\SC(=S)NC2=O)CC1 the results were M1 agonist -0.84, HEK293 NFkB inh 13, Jurkat tox 60K -2, D1 allo mod -0.02 and M1 antagonist 0.32.
Screening Cc1c(CN(C)CCc2ccccc2)c(=O)n(-c2ccccc2)n1C returned HEK293 NFkB inh -8, Jurkat tox 60K -7 and D1 allo mod -0.049.
`C=CCn1c(SCC(=O)N2CCOCC2)nc2sc3c(c2c1=O)CCCC3` gave M1 agonist 0.66, HEK293 NFkB inh 17, Jurkat tox 60K -1, D1 allo mod 3.4*, M1 antagonist -1.7, mHtt clearance -23, D1 mod confirm 7424*, D1 ag no DA 1576 and Isoprot counter 4804*.
COc1ccc(OC)c(C(=O)COC(=O)C2CC3CCCC(C2)C3=O)c1 (stereo unspecified) was read as M1 agonist 0.32, HEK293 NFkB inh 6, Jurkat tox 60K -3, D1 allo mod 2.2*, M1 antagonist -0.62, D1 mod confirm 9744*, D1 ag no DA 1720 and Isoprot counter 2844.
Screening O=C(CSc1nncs1)NC(=O)NCc1ccccc1 returned M1 agonist -2.1, HEK293 NFkB inh 1, Jurkat tox 60K 2, D1 allo mod 0.013 and M1 antagonist -0.0083.
For COc1ccc(Cc2nnc(NC(=O)c3c(-c4ccccc4)noc3C)s2)cc1 the results were M1 agonist -0.34, HEK293 NFkB inh 5, Jurkat tox 60K -4, D1 allo mod 3.3*, M1 antagonist -0.15, mHtt clearance 32, D1 mod confirm 6196*, D1 ag no DA 1588 and Isoprot counter 2584.
`COc1cccc(N(CC(=O)NCCSc2ccc(Cl)cc2)S(C)(=O)=O)c1` gave mHtt clearance 5.
For O=C(C1CC1)N1CCc2cc(S(=O)(=O)N(CCO)Cc3ccccc3)ccc21 the results were M1 agonist -2.7, HEK293 NFkB inh 10, Jurkat tox 60K 5, D1 allo mod 4.2*, M1 antagonist 0.42, D1 mod confirm 15244*, D1 ag no DA 1640 and Isoprot counter 3736*.
`C1CCN(c2c3c(nc4nnnn24)CCCC3)CC1` gave mHtt clearance -20.
CS(=O)(=O)N1CCC(C(=O)Nc2ccc(OCc3ccccc3)cc2)CC1 was read as M1 agonist -0.17, HEK293 NFkB inh 9, Jurkat tox 60K 5, D1 allo mod 1.6, M1 antagonist 0.93 and mHtt clearance -36.
